HEK293 NFkB inh – inhibitors of the PMA/ionomycin-induced NF-kB reporter in HEK293 cells; inhibition, % at 3 µM; 62,000 compounds, 0.21% hits; HEK-293 NF-kB luciferase reporter, luminescence;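 active means inhibition above the mean of all tested compounds plus 3 SD, cut at about 40% in these data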
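Signal: luciferase luminescence; Material: HEK-293 cells with stable firefly luciferase reporter driven by four HIV NF-kB elements; Probe or stimulus: PMA with ionomycin; Replication: tested once; Times: 1 h compound pretreatment, then 16 h stimulation at 37 °C, 5% CO2; Benchmarks: DMSO and 10 µM reference inhibitor; Evaluation: per-plate % inhibition versus controls.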
ROCK2 blocker – ROCK2 (human) kinase inhibition; O75116; 60,000 compounds, 0.35% hits; inhibition, % at 6 µM; purified ROCK2, Kinase-Glo ATP depletion luminescence; AID 604;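 active means inhibition above the screen-wide mean inhibition plus 3 SD, cut at about 18% in these data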
JNK3 inh – JNK3 (human) kinase inhibition; purified JNK3 kinase activity, HTS; inhibition, % at 8 µM; 60,000 compounds, 0.61% hits; in the data active means inhibition above about 17%
PKA kinase inh – blocks human protein kinase A activity | P17612 | PKA Kemptide phosphorylation, Kinase-Glo ATP luminescence | inhibition, % at 6 µM | 65,000 compounds, 0.1% hits | AID 524;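 active means inhibition above the screen-wide mean inhibition plus 3 SD, cut at about 21% in these data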
Numbers stand for hits; - = inactive; . = no result shown. Most compounds without a hit are left out; they make up all but 0.64% or so of the library.

SMILES	HEK293 NFkB inh	ROCK2 blocker	JNK3 inh	PKA kinase inh
Nc1c(C(=O)NCc2ccc3c(c2)OCO3)c2nc3ccccc3nc2n1CCCN1CCOCC1	-	-	-	-
Fc1cc2nccnc2cc1N1CCSCC1	-	-	22.5	-
CC(=O)c1sc(NC(=O)C2COc3ccccc3O2)nc1C (centres undefined)	-	-	-	-
COc1ccc(CC(=O)Nc2nc3ccccc3s2)cc1S(=O)(=O)N1CCOCC1	-	-	37	-
CC1CC(C)CN(c2nc3c(c(=O)[nH]c(=O)n3C)n2CCSc2nc3ccccc3o2)C1 (centres undefined)	-	-	-	-
CC1CC(C)CN(Cc2nc3c(c(=O)n(C)c(=O)n3C)n2Cc2ccccc2Cl)C1 (centres undefined)	-	-	-	-
CCc1cc2c(=O)[nH]cnc2s1	-	51	-	23
C(=N\c1nc2ccccc2n1CCN1CCCCC1)/c1ccc2c(c1)OCO2	-	-	-	-
COc1ccccc1CCNC(=O)c1cnn2c(C(F)F)cc(C)nc12	-	-	-	-
Cc1cc(NC(=O)CSc2cn(CCNC(=O)c3ccccc3)c3ccccc23)no1	-	-	-	-
COc1ccc(-n2cnc3cc(NCc4cccs4)ccc32)cc1	-	-	-	-
Cc1c(-c2cccs2)[n+](=O)c2c(n1[O-])CCCCC2	-	.	.	-
CCCN1Cc2cccc(C(=O)NCc3ccc4c(c3)OCO4)c2C1=O	-	-	24	-
CS(=O)(=O)N1CCN(c2ccccc2NC(=O)Cc2ccc(Cl)cc2)CC1	-	-	-	-
CCC(C)(C)NC(=O)CN(C(=O)CNS(=O)(=O)c1ccc(C)cc1)c1ccc2c(c1)OCCO2	-	-	-	-
Cc1cc(NC(=O)CSC2=Nc3ccccc3C3=NC(Cc4ccccc4)C(=O)N23)n[nH]1 (centres undefined)	-	-	36	-
COc1cc(C2NC(=O)NC(C)=C2C(=O)OCc2ccccc2)ccc1O (centres undefined)	-	-	20.1	-
CC(=O)Nc1cc(OC(C)=O)c2nonc2c1OC(C)=O	-	83.8	47.2	-
NC(=O)c1sc2nc(N3CCCCC3)c3c(c2c1N)CCCC3	-	42	-	27
COc1cc(CC(=O)Nc2sccc2C(N)=O)cc(OC)c1OC	-	-	56	-
C=CCn1c(C)nc2c(c1=O)c1nc3ccccc3nc1n2-c1ccc(C)cc1	-	.	.	-
Cc1c(Cl)cccc1N(CC(=O)NC1CCCCC1)S(C)(=O)=O	-	-	-	-
O=C(CCCn1c(=O)[nH]c2cc(Cl)ccc2c1=O)NCCCN1CCCC1	-	.	.	-
CCc1nnc(NC(=O)CSc2nccn2-c2cc(C)cc(C)c2)s1	-	-	-	-
COc1ccc(CNC(=O)COC(=O)c2n[nH]c3ccccc23)cc1OC	-	-	-	-
SMILES	HEK293 NFkB inh	ROCK2 blocker	JNK3 inh	PKA kinase inh
CCOC(=O)CCCc1sc(N)nc1-c1[nH]c(=O)[nH]c1C	-	-	25	-
Nc1c(S(=O)(=O)c2cccc(Cl)c2)c2nc3ccccc3nc2n1/N=C/c1ccc(O)c(O)c1	-	-	-	30.8
COc1cc(C(=O)N2CCN(c3cc(Cl)ccc3Cl)CC2)cc(OC)c1OC	42.7	-	-	-
CCOC(=O)c1c(NC(=O)CSc2nnnn2CC)sc(C)c1C	-	-	-	-
COc1ccc(COC(=O)C2=C(C)NC(=O)NC2c2ccc(O)c(OC)c2)cc1 (centres undefined)	-	-	27.3	-
CC1=C(C(=O)OCc2ccc3c(c2)OCO3)C(c2ccc(F)cc2)NC(=O)N1 (centres undefined)	45.0	-	-	-
CN(c1ccc(C(=O)Nc2nccs2)cc1)S(=O)(=O)c1ccccc1	-	-	27.9	-
Cc1ccc(Cl)cc1N1CCN(C(=O)CCS(=O)(=O)c2cccc3nonc23)CC1	-	.	.	-
O=C(NCc1ccc2c(c1)OCO2)c1cccc2c1C(=O)N(C1CCCCC1)C2	-	-	-	-
Cc1ccc(Nc2cc(-n3nc(C)cc3C)ncn2)cc1	-	-	30.5	-
COc1ccc(C(=O)n2nc(-c3ccccc3)nc2N)cc1OC	-	-	49	-
Cn1c(-c2ccccc2)cc2c3no[n+]([O-])c3ccc21	-	-	-	-
O=C(Nc1ccc(N2CCOCC2)cc1)c1cnsn1	41.8	-	-	-
N#Cc1c(-c2ccco2)nc(SCc2ccc(F)cc2)[nH]c1=O	-	-	32.9	-
CCN1CCN(CC(=O)Nc2cccc(C)c2C)C(=O)C1=O	-	-	-	-
Fc1ccc2nc3[nH]c4ccccc4c3nc2c1	-	-	37	-
C(=N\c1nc2ccccc2n1CCN1CCCCC1)/c1cccs1	-	19.3	-	-
CN1CCN(CC#CCn2c3ccccc3c3ccccc32)CC1	-	-	-	-
O=c1c2ccccc2nc2n1CCN2Cc1ccc(Cl)cc1	-	-	-	-
CCN(CC)c1ccc2cc(-c3nc4ccccc4[nH]3)c(=O)oc2c1	-	-	-	-
Nc1ccc(-n2c(N)c(C(=O)NCc3ccc4c(c3)OCO4)c3nc4ccccc4nc32)cc1	-	-	20.7	-
COC(=O)c1cc(NCc2ccc3c(c2)OCO3)ccc1N1CCOCC1	-	-	-	-
COC(=O)c1c(NC(=O)Cc2cccs2)sc2c1CCCC2	-	-	-	-
Cc1ccccc1-n1nc(C)c2cc(C(=O)N3CCOCC3)sc21	-	-	23.2	-
c1ccc2c(-c3nc4ncccc4o3)cccc2c1	-	-	-	-
SMILES	HEK293 NFkB inh	ROCK2 blocker	JNK3 inh	PKA kinase inh
CN(CC(=O)Nc1ccc(Cl)cc1)CC(=O)Nc1cc(Cl)ccc1C#N	-	-	-	-
COc1cc(-c2c(C#N)c(N)nc(SCc3ccncc3)c2C#N)cc(OC)c1OC	-	-	-	-
CCN(CC)c1ccc2c(c1)OC(N)=C(C#N)C2c1cccnc1 (centres undefined)	52.7	-	-	-
O=C1NC(=O)c2cc(NC(=O)C3CCCCC3)ccc21	-	18.4	-	-
O=C(O)c1cc(NCc2ccc3c(c2)OCO3)ccc1N1CCOCC1	-	51	-	-
CCOC1(OCC)N=C(N)C2(C#N)C(c3ccc(NC(C)=O)cc3)C12C#N (centres undefined)	-	26.5	-	-
O=C(CCCn1c(=O)[nH]c2cc(Cl)ccc2c1=O)NCC1CCCO1 (centres undefined)	-	-	23	-
CCOC(=O)CCc1nc2ccccc2[nH]1	-	-	-	-
CC(Sc1cccc2cccc(C(=O)O)c12)C(=O)O (centres undefined)	-	-	-	-
O=C(C1CCN(S(=O)(=O)c2cccc3cccnc23)CC1)N1CCN(c2ccc(Cl)cc2)CC1	-	-	-	-
CC(=NCc1ccco1)c1c(C)[nH]n(-c2nc3ccccc3s2)c1=O	-	-	19.8	-
O=C(Nc1ccc(N2C(=O)C3C4C=CC(C4)C3C2=O)cc1)Nc1nncs1 (centres undefined)	-	-	-	-
Cc1cccc(N2CCN(C(=O)c3cn(C)c(=O)c4c3c3ccccc3n4C)CC2)c1C	-	169	-	-
CCOc1ccc(NC(=O)CN2C(=O)C3CCCN3C2=O)cc1 (centres undefined)	-	-	17.2	-
CS(=O)(=O)N1CCN(c2ccccc2NC(=O)Cc2ccccc2)CC1	-	-	17	-
Clc1ccc(-n2ncc3c(NCc4cccs4)ncnc32)cc1	.	-	-	-
CC(C)n1nc(C(=O)OCC(=O)N(C)C2CCS(=O)(=O)C2)c2ccccc2c1=O (centres undefined)	-	-	21	-
CC(Sc1ccc2ccccc2n1)C(=O)O (centres undefined)	.	-	39	-

Screening results: PubChem BioAssay, The Scripps Research Institute Molecular Screening Center
